Measurements from different studies.
Lines come from different studies, so protocols differ.
Target: Tyrosine-protein kinase Lck (LCK, Homo sapiens, UniProt P06239)

CC#CC(=O)N1CCC[C@H]1c1nc(-c2ccc(C(=O)Nc3ccccn3)cc2)c2c(N)nccn12  inhibition (enzyme activity, inhibitor; 1 µM): 10%
C#Cc1cnc(Nc2ccc(CO)cc2)nc1Nc1ccccc1C(=O)NC  remaining activity (enzyme activity, inhibitor; 1 µM): 2.4%
C1=C/COCc2cc(ccc2OCCN2CCCC2)Nc2nccc(n2)-c2cccc(c2)COC/1  remaining binding (binding; 0.1 µM): 53%
C[C@H]1CC[C@H](n2c3cnccc3c3cnc(Nc4ccc5c(n4)CCN(C(=O)CO)C5)nc32)CC1  remaining binding (binding, competition with immobilised ligand; 1 µM): 49%
C#Cc1cnc(Nc2ccc(CO)nc2)nc1Nc1ccccc1S(C)(=O)=NC#N (stereo not shown)  remaining activity (enzyme activity, inhibitor; 1 µM): 12.7%
C#Cc1cc(-c2cc(Nc3nc(N[C@@H](C)c4ccc(F)cn4)ncc3Cl)n[nH]2)ccc1C=O  inhibition (enzyme activity, inhibitor; 0.2 µM): 78.9%
CN1CCN(C(=O)c2ccc(NC(=O)Nc3ccc(N(C)c4ccnc(Nc5ccc(CS(C)(=O)=O)cc5)n4)cc3)cc2)CC1  remaining binding (binding, competition with immobilised ligand; 1 µM): 85%
C=CC(=O)N1CCC[C@@H](n2nc(-c3ccc(Oc4ccccc4)cc3)c3c(N)ncnc32)C1  inhibition (enzyme activity, inhibitor; 1 µM): 99%
CNC(=O)c1ccccc1Nc1nc(Nc2ccc(CO)nc2)ncc1Cl  remaining activity (enzyme activity, inhibitor; 1 µM): 3.38%
CCCCC(=O)Nc1ccc(-c2ccc3ncn(CCC)c(=O)c3c2)cn1  remaining binding (binding, competition with immobilised ligand; 0.5 µM): 100%
